The values below come from PubChem BioAssay.

A short description of assay [1]: hit retest on RPL19A-GFP reporter strain – cell-based, S. cerevisiae, flow cytometry, cherry picks, mother/daughter gates, confirmation (AID 2270;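 active = GFP response below 50% of the DMSO control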). The note with it: 3 h, at 10 µM, stronger effect = lower value, 100 = same GFP as DMSO wells. Background: A flow cytometer gives signals particle by particle.
Assay [2] is described as follows: yeast TOR pathway reporter LAP4-GFP change – cell-based, cherry picks, flow cytometry, mother/daughter gates, confirmation (AID 2271;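 active = GFP response above 150% of the DMSO control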;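 also: ratio of sample to DMSO plate mean so 100% equals DMSO level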). Conditions: S. cerevisiae LAP4-GFP strain, 3 h, at 10 µM, stronger effect = higher value, 100 means same as DMSO control. In a few lines:
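System – GFP-fusion yeast strain · Amount – 0.2 OD600 cells · Buffer or medium – SC growth medium · Dosing – single test-compound dose, 10 µM final · Schedule – 3 h treatment at 30 °C with rotation · Detection – GFP by flow cytometry · Read-out – per-gate (all, mother, daughter) GFP response vs DMSO · Benchmarks – positive rapamycin (400 ng/mL), negative DMSO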

A short description of assay [3]: TOR pathway reporter MEP2-GFP, retest of hits – S. cerevisiae, flow cytometry GFP, cherry picks, confirmation (AID 2272;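 active = GFP response above 150% of the DMSO control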;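 also: ratio of well signal to plate DMSO mean so 100% equals DMSO level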). Conditions: S. cerevisiae MEP2-GFP strain, 3 h, at 10 µM, stronger effect = higher value.
Assay [4] can be described thus: yeast AGP1-GFP fluorescence change, single-dose – cell-based, flow cytometry, S. cerevisiae, cherry picks, confirmation (AID 2273).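 Also: median GFP channel fluorescence over the whole cell population gate.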 The note with it: S. cerevisiae AGP1-GFP strain, 3 h, at 10 µM.
Assay [5] is described as follows: TOR pathway CIT2 reporter hit retest – S. cerevisiae, GFP fusion, cherry picks, mother/daughter gates, confirmation (AID 2274). Conditions: S. cerevisiae CIT2-GFP strain, flow cytometry, 3 h, at 10 µM, stronger effect = higher value.
[6] abbreviates: measured here: daughter cell gate.
Where [7] appears, read: measured here: mother cell gate.
Setting [8] is: measured here: daughter cell gate response.
The mark [9] stands for this setting: measured here: mother cell gate response.

The source made the active and inactive calls.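 The calls were made as follows, unless noted: active = GFP response above 150% of the DMSO level; inconclusive = fewer than 70 events counted for a yeast strain; inactive = the rest.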

Take `O=C(COc1ccc(F)cc1Cl)Nc1nc(-c2ccccn2)cs1`: the GFP response vs DMSO in assay [1] was 98% (inactive); in assay [1] (setting [6]), 94.7%; in assay [1] (setting [7]), 97.1%; in assay [3], 110% (inactive). Further, the GFP response relative to DMSO is 132% (inactive) in assay [2], 132% in assay [2] (setting [8]) and 137% in assay [2] (setting [9]). The GFP response, % of DMSO was 98.8% (inactive) in assay [4], 94.4% (inactive) in assay [5], 97.6% in assay [5] (setting [6]) and 89.3% in assay [5] (setting [7]).

With `CCc1nnc(N2C(=O)c3cccc4cccc(c34)C2=O)s1`, the GFP response vs DMSO in assay [1] is 94.5% (inactive); in assay [1] (setting [6]) it was 95%; in assay [1] (setting [7]), 93.3%; in assay [3], 108% (inactive). Further, the GFP response relative to DMSO in assay [2] is 94.1% (inactive); in assay [2] (setting [8]), 92.9%; in assay [2] (setting [9]) it was 94.4%. Further, the GFP response, % of DMSO in assay [4] is 98.8% (inactive); in assay [5] it was 100% (inactive); in assay [5] (setting [6]), 101%; in assay [5] (setting [7]), 99.3%.

As to `Nc1cc(N)nc(SCC(=O)N2CCc3ccccc32)n1`, the GFP response vs DMSO in assay [1] was 100% (inactive); in assay [1] (setting [6]), 101%; in assay [1] (setting [7]), 99.7%; in assay [3] it was 105% (inactive). The GFP response relative to DMSO in assay [2] was 97.9% (inactive); in assay [2] (setting [8]) it was 97.6%; in assay [2] (setting [9]) it was 96.1%. Also, the GFP response, % of DMSO in assay [4] is 98.5% (inactive); in assay [5] it was 101% (inactive); in assay [5] (setting [6]), 101%; in assay [5] (setting [7]), 101%.

For `CCc1nnc(NC(=O)c2ccc(S(=O)(=O)N(CC)Cc3ccccc3)cc2)o1`, the GFP response vs DMSO in assay [1] is 98.4% (inactive); in assay [1] (setting [6]), 97.8%; in assay [1] (setting [7]) it was 98.8%; in assay [3] it was 102% (inactive). Moreover, the GFP response relative to DMSO was 102% (inactive) in assay [2], 105% in assay [2] (setting [8]) and 99.5% in assay [2] (setting [9]). For the same compound, the GFP response, % of DMSO in assay [4] is 101% (inactive); in assay [5], 105% (inactive); in assay [5] (setting [6]), 106%; in assay [5] (setting [7]), 104%.

With `CC1CCCN(CCCNC(=O)C2CCN(S(=O)(=O)N3CCC4(CC3)OCCO4)CC2)C1` (stereo not given), the GFP response vs DMSO was 96.4% (inactive) in assay [1], 96.1% in assay [1] (setting [6]), 98.5% in assay [1] (setting [7]) and 96.2% (inactive) in assay [3]. Further, the results for the GFP response relative to DMSO in assay [2], in assay [2] (setting [8]) and in assay [2] (setting [9]) were 97.9% (inactive), 97.6% and 96.1%, respectively. Besides, the GFP response, % of DMSO in assay [4] is 98.9% (inactive); in assay [5], 105% (inactive); in assay [5] (setting [6]) it was 106%; in assay [5] (setting [7]), 106%.

For the compound `Cc1cccn2c(=O)c(/C=C(\C#N)C(=O)NC3CCS(=O)(=O)C3)c(N3CCC(C)CC3)nc12` (stereo not given), the GFP response vs DMSO in assay [1] was 102% (inactive); in assay [1] (setting [6]), 101%; in assay [1] (setting [7]), 102%; in assay [3] it was 102% (inactive). For the same compound, the GFP response relative to DMSO is 96.2% (inactive) in assay [2], 97.2% in assay [2] (setting [8]) and 95.2% in assay [2] (setting [9]). Also, the GFP response, % of DMSO is 101% (inactive) in assay [4], 107% (inactive) in assay [5], 99.7% in assay [5] (setting [6]) and 109% in assay [5] (setting [7]).

`COc1ccc(-c2nc(N)n(C(C)=O)n2)cc1`: the GFP response vs DMSO in assay [1] was 103% (inactive); in assay [1] (setting [6]), 102%; in assay [1] (setting [7]), 104%; in assay [3], 102% (inactive). For the same compound, the GFP response relative to DMSO was 95% (inactive) in assay [2], 97.2% in assay [2] (setting [8]) and 95.2% in assay [2] (setting [9]). Besides, the GFP response, % of DMSO in assay [4] is 97.4% (inactive); in assay [5], 110% (inactive); in assay [5] (setting [6]), 110%; in assay [5] (setting [7]), 111%.

As for `O=[N+]([O-])c1ccc(Sc2ccc(Cl)c(Cl)c2)nc1`, the GFP response vs DMSO in assay [1] is 97.1% (inactive); in assay [1] (setting [6]), 96.1%; in assay [1] (setting [7]), 96.9%; in assay [3], 103% (inactive). Also, the GFP response relative to DMSO in assay [2] was 98.9% (inactive); in assay [2] (setting [8]) it was 102%; in assay [2] (setting [9]) it was 100%. Besides, the GFP response, % of DMSO in assay [4] is 101% (inactive); in assay [5], 98.6% (inactive); in assay [5] (setting [6]), 99.3%; in assay [5] (setting [7]) it was 99.3%.

As for `Cc1ccc(-c2nnn(CC(=O)N(CC(=O)NC3CCCC3)c3ccc(F)cc3)n2)o1`, the GFP response vs DMSO in assay [1] was 97.4% (inactive); in assay [1] (setting [6]) it was 98.4%; in assay [1] (setting [7]), 96.8%; in assay [3] it was 99% (inactive). Also, the GFP response relative to DMSO is 97% (inactive) in assay [2], 95.9% in assay [2] (setting [8]) and 96.2% in assay [2] (setting [9]). Also, the GFP response, % of DMSO was 104% (inactive) in assay [4], 100% (inactive) in assay [5], 103% in assay [5] (setting [6]) and 99.3% in assay [5] (setting [7]).

Regarding `O=C(c1ccc2ccccc2c1)N1CCN(c2ccc(O)cc2)CC1`, the GFP response vs DMSO in assay [1] is 101% (inactive); in assay [1] (setting [6]), 100%; in assay [1] (setting [7]), 101%; in assay [3] it was 106% (inactive). In addition, the GFP response relative to DMSO was 101% (inactive) in assay [2], 102% in assay [2] (setting [8]) and 101% in assay [2] (setting [9]). Also, the GFP response, % of DMSO in assay [4] is 99.3% (inactive); in assay [5], 103% (inactive); in assay [5] (setting [6]) it was 103%; in assay [5] (setting [7]), 104%.

For `CCc1nnc(NC(=O)c2nc(S(=O)(=O)Cc3cccc(C)c3)ncc2Cl)s1`, the GFP response vs DMSO in assay [1] was 93.9% (inactive); in assay [1] (setting [6]), 93.1%; in assay [1] (setting [7]), 92.7%; in assay [3], 104% (inactive). Moreover, the GFP response relative to DMSO in assay [2] was 105% (inactive); in assay [2] (setting [8]), 102%; in assay [2] (setting [9]) it was 102%. In addition, the GFP response, % of DMSO in assay [4] is 105% (inactive); in assay [5], 99.3% (inactive); in assay [5] (setting [6]), 100%; in assay [5] (setting [7]), 98%.

As for `O=C(Nc1cccc(O)c1)c1ccc(Br)cc1`, the GFP response vs DMSO was 96% (inactive) in assay [1], 97% in assay [1] (setting [6]), 97.2% in assay [1] (setting [7]) and 102% (inactive) in assay [3]. Also, the GFP response relative to DMSO in assay [2] is 98.8% (inactive); in assay [2] (setting [8]) it was 96.5%; in assay [2] (setting [9]), 100%. The GFP response, % of DMSO was 103% (inactive) in assay [4], 102% (inactive) in assay [5], 102% in assay [5] (setting [6]) and 100% in assay [5] (setting [7]).

On to `O=C(N/N=C/c1ccccn1)c1sc2ccccc2c1Cl`, for which the GFP response vs DMSO in assay [1] was 103% (inactive); in assay [1] (setting [6]), 94%; in assay [1] (setting [7]), 103%; in assay [3], 114% (inactive). Moreover, the GFP response relative to DMSO in assay [2] is 118% (inactive); in assay [2] (setting [8]), 114%; in assay [2] (setting [9]), 126%. Moreover, the GFP response, % of DMSO in assay [4] was 99.3% (inactive); in assay [5] it was 84.7% (inactive); in assay [5] (setting [6]), 88.9%; in assay [5] (setting [7]) it was 82.8%.

Consider `C=CCNC(=O)/C(=C\c1ccc(OC)cc1)NC(=O)c1ccc([N+](=O)[O-])cc1`, for which the GFP response vs DMSO is 97.4% (inactive) in assay [1], 97.6% in assay [1] (setting [6]), 98.7% in assay [1] (setting [7]) and 96.6% (inactive) in assay [3]. For the same compound, the GFP response relative to DMSO is 97.3% (inactive) in assay [2], 99.7% in assay [2] (setting [8]) and 96.2% in assay [2] (setting [9]). For the same compound, the GFP response, % of DMSO was 100% (inactive) in assay [4], 108% (inactive) in assay [5], 108% in assay [5] (setting [6]) and 110% in assay [5] (setting [7]).

For the compound `CC(C)CC[n+]1ccccc1/C=C/c1ccc(N(C)C)cc1`, the GFP response vs DMSO in assay [1] is 98.2% (inactive); in assay [1] (setting [6]), 94.9%; in assay [1] (setting [7]) it was 95.5%; in assay [3], 126% (inactive). Moreover, the figures for the GFP response relative to DMSO in assay [2], in assay [2] (setting [8]) and in assay [2] (setting [9]) were 107% (inactive), 108% and 107%, respectively. Besides, the GFP response, % of DMSO is 107% (inactive) in assay [4], 115% (inactive) in assay [5], 119% in assay [5] (setting [6]) and 113% in assay [5] (setting [7]).
